Assays:
[1] = Cell cycle arrest in human U937 cells assessed as accumulation at G2/M phase at 2 ug/ml after 48 hrs by propidium iodide staining-based flow cytometric analysis (reference value: 16.6%); type: functional; settings: U-937
Method in brief: (§1)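 U937 cells in complete RPMI 1640 (10% FBS, 25 mM HEPES, 2 mM glutamine) seeded at 2 × 10^6 cells/ml in flasks, recovered 24 h, then treated with compounds in DMSO (2 µg/ml). Cisplatin (10 µM) served as positive control and DMSO as negative control. Cells were harvested at 24 or 48 h and stained with propidium iodide. Phase percentages were gated on singlet cells by flow cytometry. Three independent experiments.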

[2] = Cytotoxicity against human SNO cells assessed as cell survival after 48 hrs by XTT assay
U-937 [3] = test: Cytotoxicity against human U937 cells assessed as cell survival after 24 hrs by XTT assay; type: functional, cell-based
DU-145 = test: Cytotoxicity against human DU145 cells assessed as cell survival after 48 hrs by XTT assay; settings: DU-145, 48 h
[4] = Cell cycle arrest in human U937 cells assessed as accumulation at subG1 phase at 2 ug/ml after 24 hrs by propidium iodide staining-based flow cytometric analysis (reference value: 15.1%); type: functional; settings: U-937; method in brief: as §1
HeLa = test: Cytotoxicity against human HeLa cells assessed as cell survival after 48 hrs by XTT assay
MCF7 = test: Cytotoxicity against human MCF7 cells assessed as cell survival after 48 hrs by XTT assay; settings: MCF7, 48 h
[5] = Cell cycle arrest in human U937 cells assessed as accumulation at G2/M phase at 2 ug/ml after 24 hrs by propidium iodide staining-based flow cytometric analysis (reference value: 12.5%); type: functional; settings: U-937; method in brief: as §1
[6] = Cell cycle arrest in human U937 cells assessed as accumulation at G0/G1 phase at 2 ug/ml after 24 hrs by propidium iodide staining-based flow cytometric analysis (reference value: 41.7%); type: functional; settings: U-937; method in brief: as §1
[7] = Cell cycle arrest in human U937 cells assessed as accumulation at S phase at 2 ug/ml after 48 hrs by propidium iodide staining-based flow cytometric analysis (reference value: 25.7%); type: functional; settings: U-937; method in brief: as §1
[8] = Cell cycle arrest in human U937 cells assessed as accumulation at G0/G1 phase at 2 ug/ml after 48 hrs by propidium iodide staining-based flow cytometric analysis (reference value: 54.6%); type: functional; settings: U-937; method in brief: as §1
[9] = Cell cycle arrest in human U937 cells assessed as accumulation at subG1 phase at 2 ug/ml after 48 hrs by propidium iodide staining-based flow cytometric analysis (reference value: 1.1%); type: functional; settings: U-937; method in brief: as §1
[10] = Cell cycle arrest in human U937 cells assessed as accumulation at S phase at 2 ug/ml after 24 hrs by propidium iodide staining-based flow cytometric analysis (reference value: 30.7%); type: functional; settings: U-937; method in brief: as §1
U-937 [11] = test: Induction of apoptosis in human U937 cells assessed as caspase 3/7 activation at 2 ug/ml after 24 hrs by fluorescence reader relative to control; type: functional
Method in brief: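 U937 cells (2 × 10^6/ml, 24 h recovery) were exposed for 24 h to compounds in DMSO (2 µg/ml), with cisplatin 10 µM and DMSO controls. Cells were pelleted and resuspended in RPMI, at least 2 × 10^5 cells per well. (DEVD)2 substrate was added and cells incubated 2 h at 37 °C, 5% CO2, resuspended every 20 min. Fluorescence was read at 544/590 and 544/620 nm.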

PBMC = test: Cytotoxicity against human PBMC assessed as cell survival after 24 hrs by fluorescence assay
U-937 [12] = test: Induction of apoptosis in human U937 cells assessed as viable cells at 2 ug/ml after 24 hrs by annexin V-FITC/propidium iodide staining-based flow cytometry (reference value: 66%); type: functional; settings: U-937, 24 h, read-out: Activity
U-937 [13] = test: Induction of apoptosis in human U937 cells assessed as viable cells at 2 ug/ml after 48 hrs by annexin V-FITC/propidium iodide staining-based flow cytometry (reference value: 81.3%); type: functional; settings: U-937, 48 h, read-out: Activity
U-937 [14] = test: Induction of apoptosis in human U937 cells assessed as necrotic cells at 2 ug/ml after 24 hrs by annexin V-FITC/propidium iodide staining-based flow cytometry (reference value: 24.7%); type: functional
U-937 [15] = test: Induction of apoptosis in human U937 cells assessed as necrotic cells at 2 ug/ml after 48 hrs by annexin V-FITC/propidium iodide staining-based flow cytometry (reference value: 1.4%); type: functional
U-937 [16] = test: Induction of apoptosis in human U937 cells assessed as late apoptotic cells at 2 ug/ml after 48 hrs by annexin V-FITC/propidium iodide staining-based flow cytometry (reference value: 11.7%); type: functional
U-937 [17] = test: Induction of apoptosis in human U937 cells assessed as late apoptotic cells at 2 ug/ml after 24 hrs by annexin V-FITC/propidium iodide staining-based flow cytometry (reference value: 3%); type: functional
U-937 [18] = test: Induction of apoptosis in human U937 cells assessed as early apoptotic cells at 2 ug/ml after 48 hrs by annexin V-FITC/propidium iodide staining-based flow cytometry (reference value: 5.7%); type: functional
U-937 [19] = test: Induction of apoptosis in human U937 cells assessed as early apoptotic cells at 2 ug/ml after 24 hrs by annexin V-FITC/propidium iodide staining-based flow cytometry (reference value: 6.3%); type: functional

SMILES | Activity [1] [%] | IC50 [2] [µM] | IC50 (DU-145) [µM] | Activity [4] [%] | IC50 (HeLa) [µM] | IC50 (MCF7) [µM] | Activity [5] [%] | Activity [6] [%] | Activity [7] [%] | Activity [8] [%] | Activity [9] [%] | Activity [10] [%] | other results
Cc1cc(O)c2c(c1Cl)C(=O)C=CC2=O | 5.4 | 17.2 | 29.5 | 17.1 | 13.5 | 15.7 | 5.4 | 60.9 | 10.5 | 30.2 | 53.5 | 16.2 | Activity (U-937 [3]): Not toxic
CCOc1cc(C)cc2c1C(=O)C=CC2=O | – | 25.3 | 15 | – | 29.7 | 23.7 | – | – | – | – | – | – | –
CC(=O)Oc1c(C)cc(Cl)c2c1C(=O)C=CC2=O | – | 28.6 | 12.5 | – | 21.8 | 18.7 | – | – | – | – | – | – | –
CC(=O)Oc1cc(OC(C)=O)c2c(OC(C)=O)c(C)cc(Cl)c2c1OC(C)=O | – | 53.5 | 81.6 | – | 27.9 | 57.5 | – | – | – | – | – | – | –
Cc1cc(O)c2c(c1)C(=O)C(O)=CC2=O | 7.3 | 23.2 | 6.8 | 3 | 5.3 | 14.6 | 15.5 | 53.4 | 16.1 | 65.1 | 10.6 | 27.3 | Activity (U-937 [11]): 7.39%; IC50 (PBMC): 54 µM
Cc1ccc2c(c1O)C(=O)C=CC2=O | 7 | 19 | 15.4 | 33.8 | 16.4 | 15.3 | 8.6 | 43 | 14.6 | 62.9 | 15 | 14.2 | viability at 2 µg/mL (U-937 [12]): 15.5%; viability at 2 µg/mL (U-937 [13]): 20.1%; Activity (U-937 [14]): 28.3%; Activity (U-937 [15]): 30.3%; Activity (U-937 [16]): 43.2%; Activity (U-937 [11]): -5.14%; Activity (U-937 [17]): 31.4%; Activity (U-937 [18]): 6.4%; Activity (U-937 [19]): 24.8%
Cc1cc(Cl)c2c(c1O)C(=O)C=CC2=O | 5.3 | 9.4 | 9.3 | 18.1 | 10.1 | 10 | 4.5 | 65.6 | 14.1 | 62.2 | 17.9 | 11.4 | viability at 2 µg/mL (U-937 [12]): 5%; Activity (U-937 [3]): Not toxic; viability at 2 µg/mL (U-937 [13]): 1.9%; Activity (U-937 [14]): 49.6%; Activity (U-937 [15]): 60.1%; Activity (U-937 [16]): 36.1%; Activity (U-937 [17]): 28.3%; Activity (U-937 [18]): 1.9%; Activity (U-937 [19]): 17.1%
Cc1cc(O)c2c(c1)C(=O)C=CC2=O [RAMENTACEONE] | – | 81.4 | 11.9 | – | 66.6 | 27.2 | – | – | – | – | – | – | IC50 (PBMC): 18.4 µM
CC(=O)Oc1cc(C)cc2c1C(=O)C=CC2=O | – | 28.1 | 24.1 | – | 17.2 | 14.7 | – | – | – | – | – | – | –
COc1cc(C)c(Cl)c2c1C(=O)C=CC2=O | – | 24.6 | 26.6 | – | 19.1 | 20.6 | – | – | – | – | – | – | –
COc1cc(C)cc2c1C(=O)C=CC2=O | – | 22.5 | 30.7 | – | 21.1 | 15.3 | – | – | – | – | – | – | –
CC(=O)Oc1cc(OC(C)=O)c2c(OC(C)=O)cc(C)c(Cl)c2c1OC(C)=O | – | 56.9 | 59.6 | – | 52.9 | 51.1 | – | – | – | – | – | – | –
CCOc1c(C)cc(Cl)c2c1C(=O)C=CC2=O | – | 37.3 | 26.2 | – | 33.2 | 32.2 | – | – | – | – | – | – | –
Cc1cc(O)c2c(c1Br)C(=O)C=CC2=O | 17.7 | 14.9 | 46.3 | 14.8 | 11.3 | 15.5 | 4.6 | 63.3 | 28.8 | 53 | 13 | 16.8 | viability at 2 µg/mL (U-937 [12]): 15.9%; Activity (U-937 [3]): Not toxic; viability at 2 µg/mL (U-937 [13]): 3.8%; Activity (U-937 [14]): 67.1%; Activity (U-937 [15]): 53.8%; Activity (U-937 [16]): 39%; Activity (U-937 [17]): 7%; Activity (U-937 [18]): 3.4%; Activity (U-937 [19]): 10%
COc1c(C)cc(Cl)c2c1C(=O)C=CC2=O | – | 44.9 | 36.5 | – | 41.5 | 16.2 | – | – | – | – | – | – | –
CC(=O)Oc1cc(C)c(Cl)c2c1C(=O)C=CC2=O | – | 28.8 | 25.5 | – | 26.2 | 37.9 | – | – | – | – | – | – | –
CCOc1cc(C)c(Cl)c2c1C(=O)C=CC2=O | – | 44.2 | 25.4 | – | 19 | 40 | – | – | – | – | – | – | –
CC(=O)Oc1cc(OC(C)=O)c2c(OC(C)=O)cc(C)cc2c1OC(C)=O | – | 25 | 64.6 | – | 22.4 | 82 | – | – | – | – | – | – | –
Cc1cc(O)c2c(c1F)C(=O)C=CC2=O | 6.9 | 18.9 | 15.4 | 8.2 | 10.2 | 20.3 | 4.7 | 69.2 | 15.9 | 64.8 | 11.8 | 17.4 | viability at 2 µg/mL (U-937 [12]): 4.5%; Activity (U-937 [3]): Not toxic; viability at 2 µg/mL (U-937 [13]): 1.6%; Activity (U-937 [14]): 61.1%; Activity (U-937 [15]): 53.9%; Activity (U-937 [16]): 42.6%; Activity (U-937 [11]): -5.21%; Activity (U-937 [17]): 34.2%; Activity (U-937 [18]): 1%; Activity (U-937 [19]): 10.2%; IC50 (PBMC): 189 µM
COc1cccc2c1C(=O)c1c(O)c3c(c(O)c1C2=O)C[C@@](O)(C(=O)CO)C[C@@H]3O[C@H]1C[C@H](N)[C@H](O)[C@H](C)O1 [DOXORUBICIN] | – | 0.01 | 0.01 | – | – | – | – | – | – | – | – | – | –
